ChEMBL document CHEMBL2040734, “Benzothiazoles: search for anticancer agents” (2012)

Key:
Format in all cases: functional
SK-MEL-5 = experiment: Cytotoxicity against human SK-MEL-5 cells assessed as cell growth at 0.01 uM after 48 hrs by sulforhodamine B assay; conditions: SK-MEL-5, 48 h, read-out: Activity
A498 = experiment: Growth inhibition of human A498 cells after 48 hrs by sulforhodamine B assay; conditions: A498, 48 h; for CC50: read-out: LC50 (the source's name)
Method in brief: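 A498 adherent renal cells, plated in RPMI 1640 with 5% FBS and 2 mM L-glutamine, were preincubated for 24 h and then exposed for 48 h at 37 °C to 0.01–100 µM. Fixation was 10% TCA (final) for 60 min at 4 °C, then SRB staining and absorbance at 515 nm. GI50 was derived from (Ti−Tz)/(C−Tz)×100 = 50, using time-zero plates.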

CCRF-CEM = experiment: Cytotoxicity against human CCRF-CEM cells assessed as cell growth at 0.1 uM after 48 hrs by sulforhodamine B assay; conditions: read-out: Activity
Method in brief: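 CCRF-CEM suspension leukemia cells in RPMI 1640 with 5% FBS and 2 mM L-glutamine, plated 24 h before dosing. Five concentrations (0.01–100 µM) were applied from a DMSO stock for 48 h at 37 °C. Settled cells were fixed with 80% TCA (final 16%) and stained with SRB, with read-out at 515 nm. Percent growth was derived from time-zero and control absorbances.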

NCI/ADR-RES = experiment: Cytotoxicity against human NCI/ADR-RES cells assessed as cell growth at 100 uM after 48 hrs by sulforhodamine B assay; conditions: read-out: Activity
EKVX = experiment: Cytotoxicity against human EKVX cells assessed as cell growth at 0.1 uM after 48 hrs by sulforhodamine B assay; conditions: read-out: Activity
Method in brief: (§1)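 Five-dose NCI panel run at 0.01, 0.1, 1, 10 and 100 µM. Cells were in RPMI 1640 with 5% FBS and 2 mM L-glutamine, seeded at 5000–40,000 cells/well and pre-incubated 24 h. Drug was diluted from a DMSO stock into medium with 50 µg/ml gentamicin. Exposure was 48 h at 37 °C, 5% CO2. Cells were fixed with cold TCA and stained with 0.4% SRB, read at 515 nm. Percent growth came from time-zero, control and test absorbances.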

MDA-MB-435 = experiment: Growth inhibition of human MDA-MB-435 cells after 48 hrs by sulforhodamine B assay; conditions: MDA-MB-435, 48 h; for CC50: read-out: LC50 (the source's name)
Method in brief: (§2)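 Adherent NCI-60 lines were grown in RPMI 1640 with 5% FBS and 2 mM L-glutamine, plated at 5000–40,000 cells/well and preincubated 24 h. They were then exposed to five concentrations (0.01–100 µM, from a DMSO stock) for 48 h at 37 °C, 5% CO2. Cells were fixed with cold TCA (10% final, 60 min, 4 °C) and stained with 0.4% SRB. Dye was solubilized in 10 mM Tris base and A515 read. GI50 was derived from time-zero, control and treated absorbances.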

HCC 2998 = experiment: Cytotoxicity against human HCC2998 cells assessed as cell growth at 0.1 uM after 48 hrs by sulforhodamine B assay; conditions: HCC 2998, 48 h, read-out: Activity; method in brief: as §1
MDA-MB-231 [1] = experiment: Cytotoxicity against human MDA-MB-231 cells assessed as cell growth at 0.1 uM after 48 hrs by sulforhodamine B assay; conditions: MDA-MB-231, 48 h, read-out: Activity
COLO 205 = experiment: Cytotoxicity against human COLO205 cells assessed as cell growth at 1 uM after 48 hrs by sulforhodamine B assay; conditions: COLO 205, 48 h, read-out: Activity
Method in brief: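 NCI-60 five-dose screen. Cells were grown in RPMI 1640 with 5% FBS and 2 mM L-glutamine and preincubated 24 h. Compound (DMSO stock) was tested at 0.01, 0.1, 1, 10 and 100 µM for 48 h at 37 °C. Cells were fixed in situ with cold TCA (final 10%) and stained with 0.4% SRB. A515 was read, and percent growth was calculated against time-zero and control plates.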

MOLT-4 = experiment: Cytotoxicity against human MOLT4 cells assessed as cell growth at 0.1 uM after 48 hrs by sulforhodamine B assay; conditions: MOLT-4, 48 h, read-out: Activity
NCI-H322M = experiment: Cytotoxicity against human NCI-H322M cells assessed as cell growth at 0.1 uM after 48 hrs by sulforhodamine B assay; conditions: read-out: Activity
Malme-3M [2] = experiment: Cytotoxicity against human MALME-3M cells assessed as cell growth at 100 uM after 48 hrs by sulforhodamine B assay; conditions: read-out: Activity
TK-10 = experiment: Cytotoxicity against human TK10 cells assessed as cell growth at 0.01 uM after 48 hrs by sulforhodamine B assay; conditions: TK-10, 48 h, read-out: Activity
SF-539 = experiment: Cytotoxicity against human SF539 cells assessed as cell growth at 100 uM after 48 hrs by sulforhodamine B assay; conditions: SF-539, 48 h, read-out: Activity
UACC-62 [3] = experiment: Cytotoxicity against human UACC62 cells assessed as cell growth at 10 '-5 M after 48 hrs by sulforhodamine B assay; conditions: UACC-62, 48 h, read-out: Activity
OVCAR-4 = experiment: Growth inhibition of human OVCAR4 cells after 48 hrs by sulforhodamine B assay; conditions: OVCAR-4, 48 h; method in brief: as §2
SK-OV-3 = experiment: Cytotoxicity against human SKOV3 cells assessed as cell growth at 1 uM after 48 hrs by sulforhodamine B assay; conditions: SK-OV-3, 48 h, read-out: Activity
NCI-H226 = experiment: Cytotoxicity against human NCI-H226 cells assessed as cell growth at 10 '-5 M after 48 hrs by sulforhodamine B assay; conditions: NCI-H226, 48 h, read-out: Activity
Malme-3M [4] = experiment: Cytotoxicity against human MALME-3M cells assessed as cell growth at 0.1 uM after 48 hrs by sulforhodamine B assay; conditions: read-out: Activity
UACC-62 [5] = experiment: Cytotoxicity against human UACC62 cells assessed as cell growth at 10 uM after 48 hrs by sulforhodamine B assay; conditions: UACC-62, 48 h, read-out: Activity
HCT-116 = experiment: Cytotoxicity against human HCT116 cells assessed as cell growth at 1 uM after 48 hrs by sulforhodamine B assay; conditions: HCT-116, 48 h, read-out: Activity; method in brief: as §1
RPMI-8226 = experiment: Cytotoxicity against human RPMI8226 cells assessed as cell growth at 0.01 uM after 48 hrs by sulforhodamine B assay; conditions: RPMI-8226, 48 h, read-out: Activity
[6] = Cytotoxicity against human Hs 578T cells assessed as cell growth at 0.1 uM after 48 hrs by sulforhodamine B assay; conditions: read-out: Activity; method in brief: as §1
SF-295 = experiment: Cytotoxicity against human SF295 cells assessed as cell growth at 10 '-5 M after 48 hrs by sulforhodamine B assay; conditions: SF-295, 48 h, read-out: Activity
MDA-MB-231 [7] = experiment: Cytotoxicity against human MDA-MB-231 cells assessed as cell growth at 0.01 uM after 48 hrs by sulforhodamine B assay; conditions: MDA-MB-231, 48 h, read-out: Activity
SF-268 = experiment: Cytotoxicity against human SF268 cells assessed as cell growth at 100 uM after 48 hrs by sulforhodamine B assay; conditions: SF-268, 48 h, read-out: Activity

Compound	growth at 0.01 µM (SK-MEL-5) [%]	CC50 (A498) [µM]	growth at 0.1 µM (CCRF-CEM) [%]	growth at 100 µM (NCI/ADR-RES) [%]	growth at 0.1 µM (EKVX) [%]	GI50 (MDA-MB-435) [µM]	TGI (MDA-MB-435) [µM]	CC50 (MDA-MB-435) [µM]	growth at 0.1 µM (HCC 2998) [%]	growth at 0.1 µM (MDA-MB-231 [1]) [%]	growth at 1 µM (COLO 205) [%]	growth at 0.1 µM (MOLT-4) [%]	growth at 0.1 µM (NCI-H322M) [%]	growth at 100 µM (Malme-3M [2]) [%]	growth at 0.01 µM (TK-10) [%]	growth at 100 µM (SF-539) [%]	growth at 10 µM (UACC-62 [3]) [%]	GI50 (OVCAR-4) [µM]	LC50 (OVCAR-4) [µM]	TGI (OVCAR-4) [µM]	also measured
Cc1ccc2nc(Nc3c(C)cccc3C)sc2c1	95	> 100	89	46	89	0.242	0.822	> 100	90	84	82	111	105	53	104	48	35.7	> 100	> 100	> 100	growth at 1 µM (SK-OV-3): 91%; growth at 10 µM (NCI-H226): 69.7%; growth at 0.1 µM (Malme-3M [4]): 103%; growth at 10 µM (UACC-62 [5]): 23%; growth at 1 µM (HCT-116): 66%; growth at 0.01 µM (RPMI-8226): 101%; growth at 0.1 µM [6]: 97%; growth at 10 µM (SF-295): 18.9%; growth at 0.01 µM (MDA-MB-231 [7]): 85%; growth at 100 µM (SF-268): 34%
Clc1cccc(Cl)c1Nc1nc2cccc(Cl)c2s1	94	4.16	93	-55	82	0.813	2.38	6.05	87	81	74	109	102	-84	98	-57	-62.9	0.708	5.05	2.14	GI50 (A498): 0.26 µM; TGI (A498): 1.62 µM; growth at 1 µM (SK-OV-3): 86%; growth at 10 µM (NCI-H226): -40.8%; growth at 0.1 µM (Malme-3M [4]): 90%; growth at 10 µM (UACC-62 [5]): -85%; growth at 1 µM (HCT-116): 51%; growth at 0.01 µM (RPMI-8226): 103%; growth at 0.1 µM [6]: 81%; growth at 10 µM (SF-295): -45.1%; growth at 0.01 µM (MDA-MB-231 [7]): 92%; growth at 100 µM (SF-268): -56%
